The list is not random: actives were taken first. Their share in the collection is about 6.4%.
WT yeast gro inh: growth inhibition of WT yeast, mitochondrial fusion screen. 190,000 compounds, 2.1% hits. inhibition, % at 10 µM. AID 1362. mitochondrial fusion phenotypic screen, WT strain; in the data active = inhibition above about 58%; tested in S. cerevisiae
NR3A LBD binder: modulators (binders) of human NR3A ligand-binding domain; NR3A LBD differential scanning fluorimetry, Tm shift; 0% = protein alone, 100% = glycine-bound protein; Tm shift relative to glycine control, % at 25 µM; 340,000 compounds, 2.5% hits;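 active = melting temperature shift of at least 10% of the positive control shift, at one fixed dose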
EBV gp42 inh: inhibitors of Epstein-Barr virus glycoprotein 42; Q1HVG2; Fluorescence polarization binding assay, mP read-out; inhibition, % (tested at 21.74 µM); 220,000 compounds, 0.42% hits; AID 1085; in the data active = inhibition above about 50%
Target sequence (Q1HVG2 whole entry, looked up): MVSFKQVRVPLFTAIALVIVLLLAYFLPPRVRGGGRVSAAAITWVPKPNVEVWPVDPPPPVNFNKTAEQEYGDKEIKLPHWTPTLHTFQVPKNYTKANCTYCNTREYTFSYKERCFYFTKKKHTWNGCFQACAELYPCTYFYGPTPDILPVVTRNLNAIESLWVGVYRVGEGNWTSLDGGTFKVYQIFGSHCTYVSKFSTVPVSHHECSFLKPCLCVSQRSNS
CHOP inh: CHOP inhibition in unfolded protein response | CHO-K1 CHOP-promoter luciferase, tunicamycin-induced, 15-18 h | inhibition, % at 10 µM | 220,000 compounds, 3.8% hits | AID 2732;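 active = compounds that reduced the stress-induced luciferase reporter signal by more than about 70% of percent inhibition, limit read from the data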
Tb MetRS inh: blocks T. brucei methionyl-tRNA synthetase activity; inhibition, % at 11.9 µM; purified T. brucei MetRS, ATP depletion, Kinase-Glo luminescence; 360,000 compounds, 0.4% hits;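 active = inhibition above a per-plate cutoff of the control wells' mean inhibition plus 3 SD, cut at about 5.5% in these data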
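technique = Kinase-Glo luminescence, ATP depletion format | system = purified MetRS (methionyl-tRNA synthetase) enzyme from Trypanosoma brucei | timing = 15 min preincubation, 2 h reaction, all 25 °C | evaluation = percent inhibition versus plate control medians | dosing = single dose, 11.9 µM final nominal, 0.9% final DMSO | also added = substrates ATP, L-methionine and bulk Escherichia coli tRNA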
MPTP block: inhibitors of mitochondrial permeability transition pore. isolated mouse mitochondria, Ca2+ swelling absorbance, 30 min. 360,000 compounds, 1.4% hits. inhibition, % at 10 µM;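 active = inhibition of 50% or more, scaled per plate between neutral and stimulator controls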
Rh123 counter: membrane potential counter-screen of mitochondrial pore inhibitors. shares compounds with MPTP block. isolated mitochondria, Rhodamine 123 fluorescence. inhibition, % at 10 µM. 5,000 compounds, 78% hits. AID 624504; in the data active = inhibition above about 22%
MPTP abs DR: MPTP inhibition, dose response swelling confirmation. 780 compounds, 58% hits. shares compounds with MPTP block. IC50, µM. isolated mitochondria swelling, absorbance. AID 651561; in the data active = IC50 below about 20 µM
MPTP counter DR: active in counter-screen for permeability transition pore inhibitors; IC50, µM; shares compounds with MPTP block; isolated mitochondria counterscreen, fluorescence read-out; AID 651564; 780 compounds, 49% hits; in the data active = IC50 below about 80 µM
Hits are given with their value; . = inactive; / = no result shown.

SMILES	WT yeast gro inh	NR3A LBD binder	EBV gp42 inh	CHOP inh	Tb MetRS inh	MPTP block	Rh123 counter	others
O=S(=O)(c1ccc(Cl)c(NC(=S)N/N=C/c2c(F)cccc2F)c1)N1CCOCC1	.	.	.	.	.	57	47
COc1ccc(C(CNC(=O)c2oc3ccc(Br)cc3c2C)N2CCCCC2)cc1 (stereo not drawn)	.	.	.	78	.	86	.	MPTP abs DR=16;MPTP counter DR=.
O=[N+]([O-])c1cc(Cl)cc(/C=N/Nc2nc3ccccc3s2)c1O	.	20	.	.	.	78	78
Cc1[nH]n(-c2ncc(-c3ccccc3)s2)c(=O)c1C(c1ccc(Cl)cc1)C(C#N)C#N (stereo not drawn)	.	12	.	.	.	103	25
O=C(COc1ccccc1/C=C1\SC(=S)NC1=O)Nc1ccc(F)cc1	/	14	/	/	.	61	78
CCN(CC)S(=O)(=O)c1cccc(NC(=O)CCSc2ccc(Cl)cc2)c1	.	.	.	.	.	76	85
O=C(NC1CCCCC1NC(=O)c1ccco1)c1ccco1 (stereo not drawn)	.	.	.	.	.	.	/
CC(=O)N/N=C/c1cc(C)n(-c2ccc(Br)cc2)c1C	.	.	.	.	.	.	/
COc1ccc(-n2nc(C(=O)c3cccs3)cc(-c3nc4ccccc4[nH]3)c2=N)cc1	.	.	.	.	.	78	.
COCCCNS(=O)(=O)c1ccc2c3c(cccc13)C(=O)S2	.	.	.	.	.	.	/
CCCCn1ccnc1C(=O)c1cc(S(=O)(=O)N2CCOCC2)ccc1C	.	.	.	.	.	.	/
C=CCOc1ccc(/C=C/C(=O)OCC(=O)NCCC2=CCCCC2)cc1	/	.	/	/	.	.	/
O=C(/C=C/c1ccccc1)NNC(=O)c1cccs1	.	.	.	.	.	.	/
Cc1ccc(C)c(OCC(O)CN2CCC(Cc3ccccc3)CC2)c1 (stereo not drawn)	/	.	/	/	.	78	.	MPTP abs DR=6.8;MPTP counter DR=13
O=c1[nH]c(/C=C/c2cccc([N+](=O)[O-])c2)c([N+](=O)[O-])c(=O)[nH]1	/	.	/	/	.	.	/
O=C(N/N=C/c1cccnc1)c1cc(-c2ccc(Cl)cc2)nc2ccccc12	/	.	/	/	.	.	/
CCN(CC)S(=O)(=O)c1cc(NC(=O)CNc2cccc(S(=O)(=O)N3CCCC3)c2)ccc1C	/	.	/	/	.	54	95
NS(=O)(=O)c1ccc(CCNCc2cc(Br)ccc2OCc2ccccc2F)cc1	.	.	.	.	.	78.3	65.6
OC(c1ccccc1)(c1nc(-c2ccc3c(c2)OCO3)cs1)C(F)(F)F (stereo not drawn)	/	/	/	/	.	.	/
COc1ccc([N+](=O)[O-])cc1NC(=S)NC(NC(=O)Cc1ccc(OC)c(OC)c1)C(Cl)(Cl)Cl (stereo not drawn)	.	.	.	.	.	66	51
CC(=O)NC(CC(=O)N(Cc1ccccc1)c1ccc(C)cc1)c1ccccc1 (stereo not drawn)	/	.	/	/	.	.	/
Cc1ccc2sc(N(CCCN(C)C)C(=O)c3ccc(S(=O)(=O)N(C)C4CCCCC4)cc3)nc2c1C	/	.	/	/	.	88.4	.
Cc1ccc(C)c(OCC(=O)N/N=C/c2ccsc2)c1	.	.	.	.	.	.	/
O=C(N/N=C/c1cc([N+](=O)[O-])ccc1O)C12CC3CC(CC(C3)C1)C2	.	.	.	.	.	78.3	53.9
O=C(Nc1ccncc1)Nc1ccc(Cl)cc1Cl	/	.	/	/	.	51	104
SMILES	WT yeast gro inh	NR3A LBD binder	EBV gp42 inh	CHOP inh	Tb MetRS inh	MPTP block	Rh123 counter	others
O=C(Nc1cccc(Cl)c1)Nc1ccc(Br)cc1F	.	21.1	.	90.6	.	75.4	82.1
Cc1cc(C)n(-c2nc(Nc3ccccc3)nc(-n3nc(C)cc3C)n2)n1	.	.	.	.	.	.	/
CCn1c(SCC(=O)Nc2ccc(F)cc2F)nc2c(c1=O)SCC2	/	.	/	/	.	.	/
O=c1c2c3c(sc2nc(NCCO)n1Cc1ccco1)CCCCC3	.	.	.	.	.	.	/
O=C(NNc1cccc(Cl)n1)Nc1cccc(C(F)(F)F)c1	.	.	.	.	.	70	72
COc1ccccc1NC(=S)NCCc1c[nH]c2ccccc12	.	.	.	.	.	.	/
CN(C)S(=O)(=O)c1ccc(NC(=O)Cn2c(-c3ccccc3)noc2=O)cc1	.	.	.	.	.	.	/
Cc1ccc(S(=O)(=O)NC(=O)c2cc(C)n(-c3ccc(N(C)C)cc3)c2C)cc1	.	.	.	.	.	85	91
CCOc1cc(C)c(S(=O)(=O)Nc2ccc3cn[nH]c3c2)cc1C	.	.	.	.	.	72	76
COc1ccc(C)cc1NC(=O)CSc1nnc(-c2ccccn2)n1Cc1ccco1	.	.	.	.	.	.	/
Cc1cc(CN2CCCCC2C(=O)Nc2ccc(Oc3cccnc3)cc2)oc1C (stereo not drawn)	/	.	/	/	.	.	/
C1=CCC(CN2CCNCC2)CC1 (stereo not drawn)	.	.	.	.	.	.	/
O=[N+]([O-])c1ccc(/C=N/n2c(-c3ccccc3)n[nH]c2=S)cc1	/	.	/	/	.	.	/
O=C(CSc1nnc2c(n1)[nH]c1ccccc12)Nc1cccc(S(=O)(=O)N2CCOCC2)c1	/	.	.	.	.	52	35
COc1cccc(NC(=S)NC2CC(C)CC(C)(C)C2)c1 (stereo not drawn)	/	/	/	/	.	64	93
CCOc1cc(NC(=O)C2CCCO2)c(OCC)cc1NC(C)=O (stereo not drawn)	.	.	.	.	.	.	/
CSc1cccc(NC(=O)CCCOc2ccc(Cl)cc2C)c1	.	.	.	.	.	75	81
O=C(Nc1ccncc1)c1ccc(Br)cc1	/	.	/	/	.	.	/
CC(C)(C)NC(=O)C(c1cccs1)N(CC1CCCO1)C(=O)c1ccc(-c2ccccc2)[nH]1 (stereo not drawn)	.	.	.	.	.	.	/
Cc1ccc(C)n1NC(=O)c1ccccc1O	.	.	.	.	.	78	58
Cc1cc(C(=O)N2CCc3ccccc3C2)c(C)o1	/	.	/	/	.	.	/

Screens deposited in PubChem by several laboratories.
